Screening data as filed in PubChem BioAssay.
Most compounds without a hit are left out; they make up all but 2% or so of the library.
STAT3 blocker – inhibitors of IL-6 induced STAT3 signaling. U3A cells, IL-6 STAT3-luciferase reporter, luminescence; host cell line lacks STAT1. inhibition, % at 5.5 µM. actives 0.89% (n = 190,000). AID 862;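 active = inhibition above the mean inhibition across all screened compounds plus 3 SD, cut at about 44% in these data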
HSP90 inh – HSP90 refolding inhibition in rabbit reticulocyte lysate; luciferase refolding luminescence, 3 h; actives 0.91% (n = 290,000); AID 1789; inhibition, % at 5.6 µM;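 active = inhibition above the screen-wide mean plus 3 SD, computed separately per campaign, cut at about 16% in these data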;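 note: inhibitors lower the luminescence because luciferase stays unfolded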
STAT1 blocker – reduces IFN-gamma driven STAT1 reporter signal. inhibition, % at 5.5 µM. NIH 3T3 STAT1-luciferase reporter, luminescence. actives 0.35% (n = 200,000);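 active = inhibition above a set limit, the mean inhibition across all tested compounds plus 3 SD, cut at about 34% in these data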
STAT3 act – STAT3 signaling activation | actives 0.91% (n = 190,000) | AID 871 | U3A cells, IL-6 STAT3-luciferase reporter, luminescence; 100% = signal with IL-6 EC80 alone | activation (% of control), % at 5.6 µM;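 active = activation above the screen-wide mean of compound activation plus 3 SD, cut at about 130% in these data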
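Material: human U3A cells carrying STAT3-luciferase construct. Measured by: reporter luminescence signal. Timing: compound 1 h, then IL-6 6 h at 37 °C.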
Numbers stand for hits.

What do the screens show for `CC1CCN(c2ccccc2NC(=O)c2ccc(C#N)cc2F)CC1`?
STAT3 blocker: inactive; HSP90 inh: inactive; STAT1 blocker: inactive; STAT3 act: inactive

How did O=C(Nc1nc(-c2ccc(F)c(F)c2)cs1)Nc1ccc(F)cc1F do in these assays?
HSP90 inh: inactive

What do the screens show for `O=C(COc1cccc(Cl)c1)N/N=C\c1cc2ccccc2nc1Cl`?
STAT3 blocker: inactive; HSP90 inh: inactive; STAT1 blocker: inactive; STAT3 act: inactive

Results for Cc1ccc(C(=O)NC(=S)Nc2ccccc2N2CCCC2)cc1[N+](=O)[O-] ?
STAT3 blocker: inactive; HSP90 inh: inactive; STAT1 blocker: inactive; STAT3 act: 133.6

Results for Cc1ccc(-n2c(SCC(=O)NCC3CCCO3)nc3n[nH]c(C)c3c2=N)cc1Cl (configuration not stated) ?
STAT3 blocker: 45.3; HSP90 inh: inactive; STAT1 blocker: inactive; STAT3 act: inactive

Results for COc1ccc(-c2csc(NC(=O)c3ccccc3NS(=O)(=O)c3ccc(F)c(F)c3)n2)cc1 ?
STAT3 blocker: 78.6; HSP90 inh: inactive; STAT1 blocker: 63.3; STAT3 act: inactive

Results for O=C(N/N=C/c1c[nH]c2ccccc12)c1ccn(Cc2ccc(Cl)cc2)n1 ?
STAT3 blocker: inactive; HSP90 inh: inactive; STAT1 blocker: inactive; STAT3 act: 134.7

What do the screens show for `Cc1ccc(-c2nnn(CC(=O)N(c3ccccc3)C(C(=O)NCC3CCCO3)c3ccc(Cl)cc3)n2)cc1` (configuration not stated)?
STAT3 blocker: inactive; HSP90 inh: inactive; STAT1 blocker: inactive; STAT3 act: inactive

What do the screens show for `CNC(=O)Nc1cc(NC(=O)NC)cc(C(F)(F)F)c1`?
HSP90 inh: inactive

How did O=C1C=C(Nc2ccccc2)c2ccccc2C1=O do in these assays?
STAT3 blocker: inactive; HSP90 inh: 16.5; STAT1 blocker: inactive; STAT3 act: inactive

What do the screens show for `O=C(c1ccccc1)c1nn(-c2ccc(Cl)cc2)c(=O)cc1C(F)(F)F`?
STAT3 blocker: inactive; HSP90 inh: inactive; STAT1 blocker: inactive; STAT3 act: 134.4

How did O=C1C(Nc2ccccc2)=C(NS(=O)(=O)c2ccccc2)C(=O)c2ccccc21 do in these assays?
STAT3 blocker: inactive; HSP90 inh: inactive; STAT1 blocker: inactive; STAT3 act: 134.2

How did CCC(CNc1cc(OC)cc2cccnc12)NC1CCCCC1 (configuration not stated) do in these assays?
HSP90 inh: 29.2

How did C=CCOC(=O)C1=C[C@H](c2ccccc2)[C@@H](CCCO)[C@H](OCC)O1 do in these assays?
HSP90 inh: inactive; STAT1 blocker: inactive

Results for Cc1ccc(-c2[nH]ncc2C(=O)c2ccc(Br)cc2)c(O)c1 ?
HSP90 inh: inactive

Results for Cc1cc(C(=O)COC(=O)c2ccc3c(c2)OCO3)c(C)n1Cc1cccs1 ?
STAT3 blocker: inactive; HSP90 inh: inactive; STAT1 blocker: inactive; STAT3 act: inactive

What do the screens show for `O=C(c1ccccc1)N1CCSc2sccc2C1=O`?
STAT3 blocker: 50.3; HSP90 inh: inactive; STAT1 blocker: 37.2; STAT3 act: inactive

Results for COCCN1CCC(CNCc2c(C(=O)N3CCCCC3)nc3c(C)cccn23)C1 (configuration not stated) ?
HSP90 inh: inactive

What do the screens show for `Fc1ccc(-c2nc3c(Cl)cc(C(F)(F)F)cn3c2Cl)cc1`?
STAT3 blocker: inactive; HSP90 inh: inactive; STAT1 blocker: inactive; STAT3 act: 134.3

What do the screens show for `Cc1nc2ccc(NC(=O)c3cccnc3)cc2s1`?
STAT3 blocker: inactive; HSP90 inh: inactive; STAT1 blocker: inactive; STAT3 act: inactive

Results for c1ccc2c(c1)nc(NC1CCCCC1)c1nncn12 ?
STAT3 blocker: inactive; HSP90 inh: inactive; STAT1 blocker: inactive; STAT3 act: 135.7

Results for O=C(CN1C(=O)c2ccccc2S1(=O)=O)c1ccccc1 ?
STAT3 blocker: 65.3; HSP90 inh: inactive; STAT1 blocker: 61.7; STAT3 act: inactive

What do the screens show for `Cc1cc(C)c(C)c(S(=O)(=O)NC(C)C(=O)O)c1C` (configuration not stated)?
HSP90 inh: inactive

Results for COc1ccc2c(c1)[nH]c(=O)c1sc3ccccc3c12 ?
STAT3 blocker: inactive; HSP90 inh: inactive; STAT1 blocker: inactive; STAT3 act: 174.1

What do the screens show for `Cc1nn(-c2ccccc2)c2c1C(c1c(C)[nH]c(C#N)c1C)C(C#N)=C(N)O2` (configuration not stated)?
STAT3 blocker: inactive; HSP90 inh: 36.4; STAT1 blocker: inactive; STAT3 act: 134.1

How did CCN1/C(=C/C(C)=C/c2sc3ccccc3[n+]2CC)Sc2ccccc21 do in these assays?
STAT3 blocker: 95.9; HSP90 inh: inactive; STAT1 blocker: 45.1; STAT3 act: inactive

Results for O=C(Nc1ccc(CN2CCOCC2)cc1)c1ccc(Br)cc1 ?
HSP90 inh: inactive

How did Clc1ccc(-c2nc3ccccn3c2CN2CCCCC2)cc1 do in these assays?
STAT3 blocker: 45.7; HSP90 inh: inactive; STAT1 blocker: inactive; STAT3 act: inactive

Results for Cc1nn(-c2ccccc2)c(Cl)c1C1C(C#N)=C(N)Oc2c1c(C)nn2-c1ccccc1 (configuration not stated) ?
STAT3 blocker: inactive; HSP90 inh: inactive; STAT1 blocker: inactive; STAT3 act: inactive

Results for COC(=O)Cc1ccc(NC(=O)c2ccc(C(C)(C)C)cc2)cc1 ?
STAT3 blocker: 84.6; HSP90 inh: inactive; STAT1 blocker: 43.8; STAT3 act: inactive

Results for CCc1cc2c(=O)c(-c3nc(C)cs3)coc2cc1O ?
HSP90 inh: inactive

Results for CCS(=O)(=O)N1Cc2ccccc2CC1C(=O)Nc1nc2ccccc2s1 (configuration not stated) ?
STAT3 blocker: inactive; HSP90 inh: 26.3; STAT1 blocker: inactive; STAT3 act: inactive

What do the screens show for `Cc1ccc(-n2nc(C)c3c2OC(N)=C(C#N)C3c2ccccc2F)cc1` (configuration not stated)?
STAT3 blocker: inactive; HSP90 inh: inactive; STAT1 blocker: inactive; STAT3 act: 145.6

How did Cc1ccc(NC(=O)c2csc(-c3ccccc3)c2C)cc1 do in these assays?
STAT3 blocker: 103.6; HSP90 inh: 34.0; STAT1 blocker: 63.3; STAT3 act: inactive

Results for COc1cccc(C(=O)Nc2nc(-c3ccc(S(=O)(=O)N4CCOCC4)cc3)cs2)c1 ?
STAT3 blocker: 47.6; HSP90 inh: inactive; STAT1 blocker: 47.1; STAT3 act: inactive

How did CC1(C)C(=O)C2(C(=O)NCc3ccccc3)CCC1C2 (configuration not stated) do in these assays?
STAT3 blocker: inactive; HSP90 inh: 16.5; STAT1 blocker: inactive; STAT3 act: inactive

What do the screens show for `O=C(N/N=C/c1c[nH]c2ccc(Br)cc12)c1ccn(Cc2ccc(Cl)cc2Cl)n1`?
STAT3 blocker: inactive; HSP90 inh: inactive; STAT1 blocker: inactive; STAT3 act: inactive

How did CCc1ccc(OCCNC(=O)c2ccccc2SCc2ccccc2)cc1 do in these assays?
STAT3 blocker: inactive; HSP90 inh: inactive; STAT1 blocker: inactive; STAT3 act: 133.7
